Experimental data published in ChEMBL document CHEMBL5712082, “PRMT5-mediated regulation of developmental myelination” (Nat Commun, 2018).
The source made the active and inactive calls. The rule behind the calls is not given here.

Assays:
[1] = tested on: Oligodendrocyte progenitor cell; experiment: Inhibition of HDAC in mouse oligodendrocyte progenitor cells assessed as decreased in number of differentiating cells at 20 nM after 24 to 48 hrs by CNP and MBP staining based assay; details: time 24-48 hrs
[2] = molecular target: Protein arginine N-methyltransferase 5 (Mus musculus) (UniProt Q8CIG8); experiment: Inhibition of PRMT5 in mouse oligodendrocyte progenitor cells assessed as increase in levels of H4K5Ac at 10 nM incubated for 24 to 72 hrs by Western blot analysis; assay type: cell-based; details: Oligodendrocyte progenitor cell, time 24-72 hrs
Chain of Protein arginine N-methyltransferase 5 (Mus musculus) (Q8CIG8 whole entry): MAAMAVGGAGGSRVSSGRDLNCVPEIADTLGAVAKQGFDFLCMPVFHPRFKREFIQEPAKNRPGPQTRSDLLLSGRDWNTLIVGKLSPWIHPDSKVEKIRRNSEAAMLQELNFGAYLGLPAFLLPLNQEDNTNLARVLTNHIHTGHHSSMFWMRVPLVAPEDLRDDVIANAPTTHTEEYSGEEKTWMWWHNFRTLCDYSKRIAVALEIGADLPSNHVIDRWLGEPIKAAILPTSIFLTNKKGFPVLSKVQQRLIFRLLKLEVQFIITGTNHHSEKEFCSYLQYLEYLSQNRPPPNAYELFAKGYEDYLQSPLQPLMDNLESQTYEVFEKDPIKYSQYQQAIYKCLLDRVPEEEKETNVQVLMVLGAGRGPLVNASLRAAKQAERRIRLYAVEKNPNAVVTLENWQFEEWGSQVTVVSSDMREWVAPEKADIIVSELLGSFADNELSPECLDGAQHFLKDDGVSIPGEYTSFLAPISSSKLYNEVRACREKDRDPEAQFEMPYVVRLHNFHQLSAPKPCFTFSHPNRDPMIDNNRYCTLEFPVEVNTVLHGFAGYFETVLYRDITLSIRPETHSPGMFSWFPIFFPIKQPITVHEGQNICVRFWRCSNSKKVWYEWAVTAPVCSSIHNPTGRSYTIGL

[3] = Effect on cell proliferation in Trp53fl/fl wild type mouse oligodendrocyte progenitor cells at 10 nM by cell count assay; assay type: toxicity, cell-based; details: 0.01 µM
Outline: (§1)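 Primary OPCs from Trp53fl/fl mice (P7 immunopanning for PDGFRα), uninfected, alongside Cre-retrovirus-infected Trp53−/− counterparts. Cultured in SATO medium with PDGF-AA 10 ng/ml + bFGF 20 ng/ml (proliferating) or without growth factors + T3 60 nM (differentiating). Treated ± 10 nM inhibitor, DMSO controls. Cell counts averaged over three biological replicates.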

[4] = molecular target: Protein arginine N-methyltransferase 5 (Mus musculus) (UniProt Q8CIG8); experiment: Inhibition of PRMT5 in mouse oligodendrocyte progenitor cells assessed as decrease in levels of H4R3me2s incubated for 24 to 72 hrs by immunoreactivity based analysis; details: Oligodendrocyte progenitor cell, time 24-72 hrs
Outline: (§2)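 Primary OPCs in growth-factor-free chemically defined medium, treated with DMSO or inhibitor over a time course. Fixed cells immunostained for H4R3me2s or H4K5ac. Nuclear pixel intensity measured by confocal imaging in an average of 395 cells per condition, three biological replicates.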

[5] = molecular target: Protein arginine N-methyltransferase 5 (Mus musculus) (UniProt Q8CIG8); experiment: Inhibition of PRMT5 in Trp53-/- mouse oligodendrocyte progenitor cells assessed as reduction of the number of cleaved caspase--3-positive CNP+ cells in differentiating OPCs; assay type: cell-based; details: Oligodendrocyte progenitor cell
Outline: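 Trp53−/− OPCs (Trp53fl/fl OPCs infected with Cre retrovirus) and Trp53fl/fl OPCs held in differentiating conditions (no growth factors, 60 nM T3) with or without 10 nM inhibitor. Immunostained for CNP and cleaved caspase-3 with DAPI. CNP+/DAPI+ ratio and cleaved caspase-3 intensity from three biological replicates, expressed relative to untreated cells of the same genotype.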

[6] = molecular target: Protein arginine N-methyltransferase 5 (Mus musculus) (UniProt Q8CIG8); experiment: Inhibition of PRMT5 in mouse oligodendrocyte progenitor cells assessed as decrease in expression of P53-responsive genes ((Mdm2, Cdkn1a, Perp) after 48 hrs by qRT-PCR analysis; assay type: cell-based; details: Oligodendrocyte progenitor cell
[7] = molecular target: Protein arginine N-methyltransferase 5 (Mus musculus) (UniProt Q8CIG8); experiment: Inhibition of PRMT5 in mouse oligodendrocyte progenitor cells assessed as decrease in levels of H4R3me2s in presence of 0.2 uM KAT inhibitor NU-9056 after 24 to 48 hrs by immunoreactivity based analysis; details: Oligodendrocyte progenitor cell, time 24-48 hrs
[8] = molecular target: Protein arginine N-methyltransferase 5 (Mus musculus) (UniProt Q8CIG8); experiment: Inhibition of PRMT5 in Trp53fl/fl wild type mouse oligodendrocyte progenitor cells assessed as decreased in number of differentiating cells at 10 nM by cell count assay; assay type: cell-based; outline: as §1
[9] = molecular target: Protein arginine N-methyltransferase 5 (Mus musculus) (UniProt Q8CIG8); experiment: Inhibition of PRMT5 in mouse oligodendrocyte progenitor cells assessed as decrease in levels of H4R3me2s at 10 nM incubated for 24 to 72 hrs by Western blot analysis; assay type: cell-based; details: Oligodendrocyte progenitor cell, time 24-72 hrs
[10] = molecular target: Protein arginine N-methyltransferase 5 (Mus musculus) (UniProt Q8CIG8); experiment: Inhibition of PRMT5 in mouse oligodendrocyte progenitor cells assessed as decreased in number of differentiating cells in presence of 0.2 uM KAT inhibitor NU-9056 after 24 to 48 hrs by CNP and MBP staining based assay; details: Oligodendrocyte progenitor cell, time 24-48 hrs
[11] = molecular target: Protein arginine N-methyltransferase 5 (Mus musculus) (UniProt Q8CIG8); experiment: Inhibition of PRMT5 in mouse oligodendrocyte progenitor cells assessed as decrease in expression of P53-responsive genes ((Mdm2, Cdkn1a, Perp) in presence of 100 uM KAT inhibitor Butyrolactone-3 after 48 hrs by qRT-PCR analysis; assay type: cell-based; details: Oligodendrocyte progenitor cell
[12] = molecular target: Protein arginine N-methyltransferase 5 (Mus musculus) (UniProt Q8CIG8); experiment: Inhibition of PRMT5 in mouse oligodendrocyte progenitor cells assessed as decrease in expression of P53-responsive genes ((Mdm2, Cdkn1a, Perp) in presence of 0.2 uM KAT inhibitor NU-9056 after 48 hrs by qRT-PCR analysis; assay type: cell-based; details: Oligodendrocyte progenitor cell
[13] = molecular target: Protein arginine N-methyltransferase 5 (Mus musculus) (UniProt Q8CIG8); experiment: Inhibition of PRMT5 in mouse oligodendrocyte progenitor cells assessed as increase in levels of H4K5Ac incubated for 24 to 72 hrs by immunoreactivity based analysis; details: Oligodendrocyte progenitor cell, time 24-72 hrs; outline: as §2
[14] = Effect on cell proliferation in mouse oligodendrocyte progenitor cells assessed as Ki67+/PDGFRalpha+ cell count measured after 12 to 48 hrs by immunoreactivity based assay; assay type: toxicity; details: time 12-48 hrs
Outline: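 P7 mouse OPCs immunopanned for PDGFRα, kept proliferating in SATO medium with PDGF-AA and bFGF, then treated with inhibitor or DMSO. Cells fixed in 4% PFA and immunostained for PDGFRα and KI67. Double-positive (KI67+ PDGFRα+) cells counted by confocal imaging from three biological replicates.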

[15] = molecular target: Protein arginine N-methyltransferase 5 (Mus musculus) (UniProt Q8CIG8); experiment: Inhibition of PRMT5 in mouse oligodendrocyte progenitor cells assessed as decrease in levels of H4R3me2s in presence of 100 uM KAT inhibitor Butyrolactone-3 after 24 to 48 hrs by immunoreactivity based analysis; details: Oligodendrocyte progenitor cell, time 24-48 hrs
[16] = molecular target: Protein arginine N-methyltransferase 5 (Mus musculus) (UniProt Q8CIG8); experiment: Inhibition of PRMT5 in mouse oligodendrocyte progenitor cells assessed as decreased in number of differentiating cells in presence of 100 uM KAT inhibitor Butyrolactone-3 after 24 to 48 hrs by CNP and MBP staining based assay; details: Oligodendrocyte progenitor cell, time 24-48 hrs

Row | inhibition [2] | inhibition [4] | inhibition [5] | inhibition [6] | inhibition [7] | inhibition [8] | inhibition [9] | inhibition [10] | inhibition [11] | inhibition [12] | inhibition [13] | inhibition [15] | inhibition [16] | Structure (SMILES) | inhibition [1] | Activity [3] | Activity [14]
1 | – | – | – | – | – | – | – | – | – | – | – | – | – | CC(/C=C/C(=O)NO)=C\[C@@H](C)C(=O)c1ccc(N(C)C)cc1 | Active | – | –
2 | Active | Active | Active | Active | inactive | Active | Active | inactive | inactive | inactive | Active | inactive | inactive | O=C(NC[C@H](O)CN1CCc2ccccc2C1)c1ccnc(NC2CCC2)c1 | – | Toxic | Non-Toxic
